Experimental data from PubChem BioAssay.
The source made the active and inactive calls.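 Rule for the calls, unless noted: active = viability at or below 10% of carrier control in both of two separate runs; inconclusive = viability at or below 10% in only one of the two runs; inactive = the rest.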

Legend:
[1] = SK-BR-3 cell growth inhibitors, pilot screen, 24 h, human (AID 572); conditions: SK-BR-3 viability, CellTiter-Glo luminescence, at 10 µM, stronger effect = lower value;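 note: compound exposure lasted between 18 and 24 h rather than exactly 24 h; 100% = carrier-treated control wells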
[2] = HUVEC growth inhibition – cell-based, human, primary screen (AID 575;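 active = viability at or below 30% in both replicate assays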;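 note: 100% = median of untreated cell wells with 0.1% DMSO on each plate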); conditions: HUVEC proliferation, CellTiter-Glo luminescence, 72 h; at 10 µM; stronger effect = lower value
Procedure, shortened: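 System – primary HUVEC, no more than 12 passages · Medium – Low-serum (2% FBS) EBM, supplemented · Times – 72 h exposure, 37 °C, 5% CO2, 30 min RT equilibration · Measured by – luminescent ATP assay · Read-out – % viability relative to median vehicle-well signal on each plate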

[3] = growth inhibitors of H69AR lung tumor, primary screen, human, duplicate replicates (AID 580;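 active = viability at or under a set limit in both replicates, limit being median viability minus 3 SD, cut at about 48% in these data, passing the limit was not always enough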;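 note: 100% = mean luminescence of untreated wells and 0% = no signal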); conditions: H69AR lung tumor cells viability, ATP luminescence, 72 h; at 10 µM; stronger effect = lower value
[4] = reversal of MRP1-mediated doxorubicin resistance, pilot screen, H69AR cells, doxorubicin co-treatment (AID 601;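 active = viability loss from added drug above about 55%, and viability with drug at most 40%, in both replicates, limit read from the data, passing the limit was not always enough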); conditions: CellTiter-Glo, 72 h, at 10 µM; for differential viability (reversal): stronger effect = higher value
[5] = 384-well plate pilot, post-Golgi transport modulator project, inhibition of yeast transport mutant growth (AID 636; in the data active = inhibition above about 31%); conditions: absorbance 615 nm, about 18 h, stronger effect = higher value
[6] = growth suppression of yeast trafficking mutant, preliminary HTS, modulators of trafficking downstream of Golgi apparatus project, 1536-format plate, OD 615 nm (AID 637; in the data active = inhibition above about 30%); conditions: yeast transport mutant growth, absorbance 615 nm, 18 h; stronger effect = higher value
[7] = H69AR cells + 2 uM doxorubicin, measured here: viability with 2 uM doxorubicin, stronger effect = lower value
[8] = H69AR cells, compound alone cytotoxicity

SMILES	viability [1]	viability [2]	viability [3]	differential viability (reversal) ([4]; H69AR cells + 2 uM doxorubicin)	viability [4, 7] [%]	viability [4, 8] [%]	inhibition [5]	inhibition [6]
COc1ccc(-n2nnnc2SCC(=O)c2ccc(O)c(O)c2)cc1	74% (inactive)	58.6% (inactive)	34.7% (active)	-41.9% (inactive)	76.6	34.7	-5.89% (inactive)	-1.45% (inactive)
CC(=O)/C(C[N+]1(C)CCCCC1)=N\O	107% (inactive)	103% (inactive)	105% (inactive)	18.9% (inactive)	85.6	105	-6.13% (inactive)	0.55% (inactive)
CC1=Nn2c(nnc2-c2ccccc2)SC1	96% (inactive)	105% (inactive)	95.2% (inactive)	17.6% (inactive)	77.7	95.2	-0.93% (inactive)	0% (inactive)
COc1cc(NS(=O)(=O)c2ccc(N)cc2)ncn1	107% (inactive)	75% (inactive)	92% (inactive)	27% (inactive)	65	92	-1.56% (inactive)	2.5% (inactive)
CN1CCN(S(=O)(=O)c2ccc(NC(=O)Nc3cccc(Cl)c3)cc2)CC1	96% (inactive)	4.34% (active)	65% (inactive)	-8.79% (inactive)	73.8	65	-3.6% (inactive)	1.31% (inactive)
Cc1ccc(N(C(C)C(=O)Nc2ccc(S(=O)(=O)N3CCOCC3)cc2)S(C)(=O)=O)cc1 (centres undefined)	87% (inactive)	106% (inactive)	99.8% (inactive)	-6.04% (inactive)	106	99.8	-6.3% (inactive)	-7.9% (inactive)
O=C(Nc1ccc(Br)c2cccnc12)c1ccc(Cn2cc(Cl)cn2)o1	156% (inactive)	43% (inactive)	87.4% (inactive)	9.23% (inactive)	78.2	87.4	-1.56% (inactive)	-3.44% (inactive)
COc1cc(C(=O)N2CCCC(c3nc(-c4cccs4)no3)C2)cc(OC)c1OC (centres undefined)	90.5% (inactive)	94.2% (inactive)	89.7% (inactive)	20.3% (inactive)	69.4	89.7	-1.05% (inactive)	16% (inactive)
Cc1ccc(C)c(-n2nnnc2SCC(=O)NCCC2=CCCCC2)c1	91% (inactive)	73.5% (inactive)	93.2% (inactive)	-11.3% (inactive)	105	93.2	-4.66% (inactive)	2.36% (inactive)
COc1cccc(-c2cc(C(=O)Nc3c(C)nn(Cc4ccccc4)c3C)no2)c1	158% (inactive)	82.6% (inactive)	98.2% (inactive)	8.66% (inactive)	89.5	98.2	-5.81% (inactive)	-7.33% (inactive)
CCn1c(SCC(=O)Nc2cc(NC(C)=O)ccc2OC)nnc1-c1ccccn1	93% (inactive)	89.6% (inactive)	94.1% (inactive)	8.36% (inactive)	85.8	94.1	-1.51% (inactive)	2.1% (inactive)
CC(C)(C)n1ncc2c(=O)n(CC(=O)NCc3ccc(F)cc3)cnc21	95% (inactive)	63.4% (inactive)	14.6% (active)	-59.8% (inactive)	74.4	14.6	2.43% (inactive)	-5.27% (inactive)
C[N+](C)(C)CCOP(=O)([O-])OC[C@H](O)CO	100% (inactive)	99.1% (inactive)	96% (inactive)	0.95% (inactive)	95	96	-2.99% (inactive)	-5.17% (inactive)
Cc1nc2scc(-c3ccco3)c2c(=O)n1/N=C/N(C)C	87% (inactive)	76.1% (inactive)	95.3% (inactive)	2.7% (inactive)	92.6	95.3	-4.86% (inactive)	-4.73% (inactive)
Nc1ncnc2nc(Sc3ccc(Cl)cc3)[nH]c12	99% (inactive)	96.1% (inactive)	98.6% (inactive)	7.52% (inactive)	91.1	98.6	0.52% (inactive)	4.59% (inactive)
CC(=O)OC[C@H]1O[C@@H](n2ncc(=O)[nH]c2=O)[C@H](OC(C)=O)[C@@H]1OC(C)=O	103% (inactive)	84.3% (inactive)	91.3% (inactive)	3.12% (inactive)	88.2	91.3	-0.39% (inactive)	3.17% (inactive)
O=C(NCC(=O)N(Cc1cccs1)C(C(=O)NC1CCCC1)c1ccncc1)c1ccco1 (centres undefined)	102% (inactive)	109% (inactive)	85.7% (inactive)	2.2% (inactive)	83.5	85.7	-0.54% (inactive)	16.4% (inactive)

SMILES	viability [1]	viability [2]	viability [3]	differential viability (reversal) ([4]; H69AR cells + 2 uM doxorubicin)	viability [4, 7] [%]	viability [4, 8] [%]	inhibition [5]	inhibition [6]
C=CCn1c(SCC#N)nc2c(c1=O)C(C)(C)Cc1ccccc1-2	104% (inactive)	76.2% (inactive)	78.8% (inactive)	-6.17% (inactive)	85	78.8	-5.62% (inactive)	3.71% (inactive)
CCCCc1c(O)nc(N2CCN(Cc3ccccc3)CC2)[nH]c1=O	93% (inactive)	98.8% (inactive)	96.1% (inactive)	-1.67% (inactive)	97.8	96.1	-7.16% (inactive)	-1.82% (inactive)
CCCCNC(=O)CSc1nc2ccc(N3CCOCC3)cc2c(=O)n1CCc1ccccc1	95.5% (inactive)	70.1% (inactive)	69.3% (inactive)	18.1% (inactive)	51.3	69.3	-7.16% (inactive)	4.13% (inactive)
CC(C)(C)NC(=O)C(Cc1ccccc1)NS(=O)(=O)c1cccc2nsnc12 (centres undefined)	87% (inactive)	105% (inactive)	87.8% (inactive)	-7.5% (inactive)	95.3	87.8	-9.86% (inactive)	-1.09% (inactive)
Cn1nc(-c2ccc(N3CCCCC3)c(NC(=O)c3ccco3)c2)c2ccccc2c1=O	107% (inactive)	56.2% (inactive)	32.3% (active)	11.6% (inactive)	20.8	32.3	1.6% (inactive)	4.35% (inactive)
CC1(C)SC2[C@H](NC(=O)C(NC(=O)N3CCNC3=O)c3ccccc3)C(=O)N2C1C(=O)O (some centres undefined)	107% (inactive)	80.2% (inactive)	95.3% (inactive)	1.74% (inactive)	93.6	95.3	0.26% (inactive)	2.67% (inactive)
COc1ccc(-c2ccc(-c3noc(-c4ccccc4)n3)c(OC)n2)cc1	103% (inactive)	68.3% (inactive)	88% (inactive)	3.25% (inactive)	84.7	88	-8.51% (inactive)	-10.2% (inactive)
CCN(CC)C(c1ccc(C)cc1)c1nnnn1C1CCCCC1 (centres undefined)	64% (inactive)	102% (inactive)	75.5% (inactive)	7% (inactive)	68.5	75.5	-6.13% (inactive)	-4.73% (inactive)
CCCCC[C@H](O)/C=C/C1=C(CCCCCCC(=O)O)C(=O)CC1	109% (inactive)	75.2% (inactive)	92.5% (inactive)	-9.49% (inactive)	102	92.5	-0.26% (inactive)	-1.17% (inactive)
O=C(CN1C(=O)COc2ccccc21)N(Cc1cccnc1)Cc1ccccc1F	78% (inactive)	96.6% (inactive)	83.5% (inactive)	8.57% (inactive)	74.9	83.5	-2.97% (inactive)	0.55% (inactive)
CCOC(=O)C1CCN(C(C)=C2C(=O)c3ccccc3C2=O)CC1	98% (inactive)	110% (inactive)	105% (inactive)	10.4% (inactive)	94.6	105	-4.66% (inactive)	7.26% (inactive)
c1ccc(-c2cnc(CSc3ncnc4sccc34)o2)cc1	94% (inactive)	90.7% (inactive)	96.9% (inactive)	14.7% (inactive)	82.2	96.9	-5.68% (inactive)	-5.82% (inactive)
CCCS(=O)(=O)N1CCCC(C(=O)NC2CCCC(C)C2C)C1 (centres undefined)	101% (inactive)	113% (inactive)	94.8% (inactive)	8.93% (inactive)	85.8	94.8	-2.73% (inactive)	-3.28% (inactive)
Cn1c(=O)[nH]c(=O)c2c1nc(Br)n2CCCSc1nc2ccccc2o1	89% (inactive)	36.2% (inactive)	23.8% (active)	-9.42% (inactive)	33.3	23.8	-4.13% (inactive)	-4.55% (inactive)
CCC(CC)C1C(C#N)=C(N)Oc2n[nH]c(C)c21 (centres undefined)	85% (inactive)	91.9% (inactive)	24.9% (active)	-44.6% (inactive)	69.6	24.9	-6.22% (inactive)	-0.18% (inactive)
O=C(CN1C(=O)c2ccccc2C1=O)Nc1ccc(S(=O)(=O)NCC2CCCO2)cc1 (centres undefined)	89% (inactive)	107% (inactive)	96.4% (inactive)	-14.1% (inactive)	110	96.4	-7.4% (inactive)	-4.91% (inactive)
